Measurements published in ChEMBL document CHEMBL1130051, “9-Benzyladenines: potent and selective cAMP phosphodiesterase inhibitors” (J Med Chem, 1997).
pIC50, pKi: −log10 of the molar value.

Experiments:
[1] = target: T1, Phosphodiesterase 4 (Homo sapiens, UniProt P27815+Q08499+Q07343+Q08493); test: Inhibition of phosphodiesterase 4 at 1 uM cAMP; assay type: protein assay
Outline: (§1)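 Enzyme activity was measured at 1 μM substrate, and the drug concentration giving 50% inhibition was taken as the IC50. IC50 was calculated by linear regression (r = 0.95) as the mean of three determinations, with experimental error about 15%. Values above 200 μM were reported as ns.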

[2] = target: T2, Phosphodiesterase 3 (Homo sapiens, UniProt Q14432+Q13370); test: Inhibition of phosphodiesterase 3 at 1 uM cAMP; assay type: protein assay; outline: as §1
[3] = target: Phosphodiesterase 1 (Homo sapiens, UniProt P54750+Q01064+Q14123); test: Inhibition of phosphodiesterase 1; assay type: protein assay; outline: as §1
[4] = target: T3, cGMP-specific 3',5'-cyclic phosphodiesterase (Homo sapiens, UniProt O76074); test: Inhibition of phosphodiesterase 5; outline: as §1
[5] = target: GABA-A receptor; anion channel; test: Displacement of [3H]diazepam from rat brain GABA-A benzodiazepine receptor
[6] = target: Adenosine A2 receptor (Homo sapiens, UniProt P29275+P29274); test: Displacement of [3H]NECA from Adenosine A2 receptor; assay type: protein assay
[7] = target: T2, Phosphodiesterase 3; test: Inhibitory concentration against Phosphodiesterase 3 was tested by linear regression; assay type: protein assay; outline: as §1
[8] = target: T4, Adenosine receptor A1 (Homo sapiens, UniProt P30542); test: Displacement of [3H]CHA from Adenosine A1 receptor
T4 sequence (P30542 whole entry): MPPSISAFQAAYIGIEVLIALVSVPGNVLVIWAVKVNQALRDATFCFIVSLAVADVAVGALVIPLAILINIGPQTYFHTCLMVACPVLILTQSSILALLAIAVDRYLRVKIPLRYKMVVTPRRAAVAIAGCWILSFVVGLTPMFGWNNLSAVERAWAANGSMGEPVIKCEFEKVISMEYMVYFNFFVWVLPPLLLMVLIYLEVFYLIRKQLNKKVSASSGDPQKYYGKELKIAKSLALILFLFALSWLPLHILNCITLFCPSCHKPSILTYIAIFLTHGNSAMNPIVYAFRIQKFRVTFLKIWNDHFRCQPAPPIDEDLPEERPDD

[9] = target: T3, cGMP-specific 3',5'-cyclic phosphodiesterase; test: Inhibition of Phosphodiesterase 5
[10] = target: T1, Phosphodiesterase 4; test: Inhibition of Phosphodiesterase 4; assay type: protein assay

Row | SMILES | IC50 [1] | IC50 [2] | also measured
1 | Nc1nc(C(F)(F)F)nc2c1ncn2Cc1ccccc1 | 1.8 µM | 101 µM | –
2 | CN(C)c1nc(C(F)(F)F)nc2c1ncn2Cc1ccccc1 | 11 µM | 61 µM | –
3 | CNc1nc(C(F)(F)F)nc2c1ncn2C | 11 µM | 331 µM | –
4 | CNc1nc(C(F)(F)F)nc2c1ncn2CCc1ccccc1 | 0.75 µM | > 200 µM | –
5 | Cl.Fc1ccccc1Cn1cnc2c(N3CCCCC3)ncnc21 | 121 µM | > 200 µM | –
6 | Nc1ncnc2c1ncn2Cc1ccccc1 [9-BENZYL-9H-ADENINE] | 160 µM | > 200 µM | –
7 | CCCCCC[C@@H]([C@@H](C)O)n1cnc2c(N)ncnc21 [EHNA] | – | – | pKi [9]: < 3.70; Ki [10]: > 200 µM

The next lines start with results.

Row | IC50 [1] | IC50 [2] | SMILES | also measured
8 | 54 µM | > 200 µM | CNc1ncnc2c1nc(C)n2Cc1ccccc1F.CS(=O)(=O)O | –
9 | 0.04 µM | 380 µM | CNc1nc(C(F)(F)F)nc2c1ncn2Cc1ccccc1F | IC50 [3]: 40 µM; pIC50 [4]: 5.30
10 | 3 µM | – | CNc1ncnc2c1ncn2Cc1ccccc1F.CS(=O)(=O)O | pIC50 [5]: 4.89; IC50 [6]: > 100 µM; IC50 [7]: 121 µM; pIC50 [8]: < 4.00; pKi [9]: 5.19; Ki [10]: 2 µM
11 | 4.6 µM | 339 µM | CNc1ncnc2c1ncn2Cc1ccccc1.CS(=O)(=O)O | –
12 | 0.2 µM | 250 µM | CNc1nc(C)nc2c1ncn2Cc1ccccc1F.CS(=O)(=O)O | –
13 | 0.5 µM | > 200 µM | CNc1nc(-c2ccccc2)nc2c1ncn2Cc1ccccc1F.CS(=O)(=O)O | –
14 | 53 µM | > 200 µM | CCCCNc1ncnc2c1ncn2Cc1ccccc1F.Cl | –
